The test system of one series is Ramos. Nature of the series: Antiproliferative activity against human Ramos cells after 72 hrs by MTT assay. The class given is functional, cell-based. The essentials: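 Cells grown in RPMI-1640 with FBS at 37 °C, 5% CO2. Seeded and grown 2 h, then treated with various concentrations in PBS solution, each in triplicate, and cultured a further 72 h. Viability read by MTT. IC50 from the Logit method, given as mean ± SD of three independent determinations.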
On the technique in general: Tetrazolium assays rely on reduction of a dye to a coloured formazan, in cell work by metabolically active cells.

In series [1] the target is T1, Tyrosine-protein kinase TXK (Homo sapiens, UniProt P42681).
T1 sequence (P42681 whole entry): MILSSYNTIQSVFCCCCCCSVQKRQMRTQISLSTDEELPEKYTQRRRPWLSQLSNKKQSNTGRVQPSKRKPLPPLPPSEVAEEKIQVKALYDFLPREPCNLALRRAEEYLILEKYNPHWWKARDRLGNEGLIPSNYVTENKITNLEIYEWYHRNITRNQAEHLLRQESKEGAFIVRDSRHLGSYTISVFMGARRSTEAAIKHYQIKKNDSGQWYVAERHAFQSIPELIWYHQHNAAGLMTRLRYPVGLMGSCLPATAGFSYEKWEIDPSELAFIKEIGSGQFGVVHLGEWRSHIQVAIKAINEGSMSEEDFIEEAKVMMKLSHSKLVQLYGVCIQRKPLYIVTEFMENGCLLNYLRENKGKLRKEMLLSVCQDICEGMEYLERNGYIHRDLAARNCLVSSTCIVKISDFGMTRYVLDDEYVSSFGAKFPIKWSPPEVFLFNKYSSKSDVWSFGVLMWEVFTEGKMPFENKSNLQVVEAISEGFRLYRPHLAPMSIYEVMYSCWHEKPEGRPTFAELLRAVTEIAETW
Nature of the series: Inhibition of recombinant human TXK using Poly(Glu, Tyr) 4:1 as substrate after 1 hr by ELISA. The essentials: (§1)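 Kinase activity was measured by ELISA on wells precoated with 20 µg/mL poly(Glu,Tyr) 4:1. Enzyme was incubated with compound in 50 mM HEPES pH 7.4, 20 mM MgCl2, 0.1 mM MnCl2, 0.2 mM Na3VO4, 1 mM DTT with 5 µM ATP at 37 °C for 1 h. Phosphotyrosine was detected with PY99 antibody, HRP secondary and OPD, read at A492. IC50 is the mean of duplicates.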
(ELISA stands for enzyme-linked immunosorbent assay.)

In series [2] the test system is TMD8. The experiment in a line: Induction of apoptosis in human TMD8 cells assessed as early apoptotic cells at 100 nM after 72 hrs by Annexin-FITC/propidium iodide staining-based flow cytometric method (reference value: 7.98%). The class given is functional.
Series [3] has as its target T2, Tyrosine-protein kinase Tec (Homo sapiens, UniProt P42680).
T2 sequence (P42680 whole entry): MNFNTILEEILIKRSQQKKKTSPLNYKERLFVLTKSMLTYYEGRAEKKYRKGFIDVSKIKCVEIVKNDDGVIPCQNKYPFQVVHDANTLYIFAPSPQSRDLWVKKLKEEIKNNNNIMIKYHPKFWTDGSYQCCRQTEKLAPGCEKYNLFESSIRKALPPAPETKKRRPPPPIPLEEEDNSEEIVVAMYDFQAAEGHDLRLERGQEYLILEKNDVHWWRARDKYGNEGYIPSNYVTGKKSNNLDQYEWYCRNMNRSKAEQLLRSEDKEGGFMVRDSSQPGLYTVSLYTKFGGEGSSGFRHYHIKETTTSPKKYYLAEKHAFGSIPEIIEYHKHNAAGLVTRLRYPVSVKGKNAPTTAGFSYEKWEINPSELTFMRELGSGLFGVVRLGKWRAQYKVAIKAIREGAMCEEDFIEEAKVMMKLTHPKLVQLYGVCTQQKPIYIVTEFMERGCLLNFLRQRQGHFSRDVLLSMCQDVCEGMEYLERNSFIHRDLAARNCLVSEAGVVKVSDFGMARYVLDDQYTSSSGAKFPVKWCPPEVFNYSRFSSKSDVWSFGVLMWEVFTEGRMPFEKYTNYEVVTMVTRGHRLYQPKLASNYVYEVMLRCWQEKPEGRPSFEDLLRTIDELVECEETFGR
The experiment in a line: Inhibition of recombinant human TEC using Poly(Glu, Tyr) 4:1 as substrate after 1 hr by ELISA. The essentials:
as §1

In series [4] the test system is TMD8. Nature of the series: Induction of apoptosis in human TMD8 cells assessed as late apoptotic cells at 1000 nM after 72 hrs by Annexin-FITC/propidium iodide staining-based flow cytometric method (reference value: 3.2%). The series is classed as functional.
In series [5] the target is T3, Tyrosine-protein kinase ITK/TSK (Homo sapiens, UniProt Q08881).
T3 sequence (Q08881 whole entry): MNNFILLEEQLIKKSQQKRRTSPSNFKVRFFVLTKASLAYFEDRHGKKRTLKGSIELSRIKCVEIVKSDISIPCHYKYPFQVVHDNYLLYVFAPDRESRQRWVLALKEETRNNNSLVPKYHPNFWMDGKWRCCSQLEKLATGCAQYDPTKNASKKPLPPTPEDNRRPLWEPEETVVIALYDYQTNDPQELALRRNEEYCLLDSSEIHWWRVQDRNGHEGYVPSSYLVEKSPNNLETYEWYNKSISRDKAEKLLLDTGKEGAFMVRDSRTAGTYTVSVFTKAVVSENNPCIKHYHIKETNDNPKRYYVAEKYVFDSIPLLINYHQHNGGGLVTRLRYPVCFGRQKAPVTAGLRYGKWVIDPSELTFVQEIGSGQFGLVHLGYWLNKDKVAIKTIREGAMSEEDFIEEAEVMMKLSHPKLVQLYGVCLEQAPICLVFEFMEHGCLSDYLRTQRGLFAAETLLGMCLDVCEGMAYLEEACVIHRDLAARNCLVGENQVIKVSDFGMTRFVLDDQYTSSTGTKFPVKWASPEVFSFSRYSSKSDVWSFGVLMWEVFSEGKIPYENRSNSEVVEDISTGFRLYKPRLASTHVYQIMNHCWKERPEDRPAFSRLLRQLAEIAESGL
Nature of the series: Inhibition of recombinant human ITK using Poly(Glu, Tyr) 4:1 as substrate after 1 hr by ELISA. An outline of the steps:
as §1

A short description of series [6]: Drug metabolism in mouse liver microsomes assessed as (S)-4-(4-(4,7-diamino-6-methylene-7,8-dihydro-6H-pyrimido[5,4-b]pyrrolizin-5-yl)phenoxy)phenol formation after 3 hrs. The series is classed as ADME, microsome.
Series [7] relates to TMD8. Nature of the series: Induction of apoptosis in human TMD8 cells assessed as late apoptotic cells at 10 nM after 72 hrs by Annexin-FITC/propidium iodide staining-based flow cytometric method (reference value: 3.2%). The series is classed as functional. (In general: In flow cytometry, cells or beads pass a laser one at a time.)
Series [8] has as its target Receptor tyrosine-protein kinase erbB-2 (Homo sapiens, UniProt P04626). Nature of the series: Inhibition of recombinant human ErbB2 using Poly(Glu, Tyr) 4:1 as substrate after 1 hr by ELISA. An outline of the steps:
as §1

The nature of series [9]: Drug metabolism in rat liver microsomes assessed as (S,E)-N-(4-amino-6-methylene-5-(4-phenoxyphenyl)-7,8-dihydro-6H-pyrimido[5,4-b]pyrrolizin-7-yl)-3-hydroxyacrylamide formation after 3 hrs. The class given is ADME, microsome.
Series [10] can be described thus: Drug metabolism in human liver microsomes assessed as N-((S)-4-amino-6-methylene-5-(4-phenoxyphenyl)-7,8-dihydro-6H-pyrimido[5,4-b]pyrrolizin-7-yl)-2,3-dihydroxypropanamide formation after 3 hrs. The class given is ADME, microsome.
In a further series the test system is Mus musculus. Nature of the series: In vivo inhibition of BTK in human TMD8 cells xenografted in CB17 SCID nude mouse assessed as decrease in PLCgamma2 phosphorylation at Y759 at 15 mg/kg, […] by Western blot method. The series is classed as functional, organism-based.

pIC50: −log10 of the molar value. Activity calls are given as the source filed them. No cut-off for these calls is given here.

Consider one molecule from ChEMBL document CHEMBL4184325, “Discovery of 4,7-Diamino-5-(4-phenoxyphenyl)-6-methylene-pyrimido[5,4- b]pyrrolizines as Novel Bruton's Tyrosine Kinase Inhibitors” (J Med Chem, 2018).

Receptor tyrosine-protein kinase erbB-2, sequence (P04626 whole entry): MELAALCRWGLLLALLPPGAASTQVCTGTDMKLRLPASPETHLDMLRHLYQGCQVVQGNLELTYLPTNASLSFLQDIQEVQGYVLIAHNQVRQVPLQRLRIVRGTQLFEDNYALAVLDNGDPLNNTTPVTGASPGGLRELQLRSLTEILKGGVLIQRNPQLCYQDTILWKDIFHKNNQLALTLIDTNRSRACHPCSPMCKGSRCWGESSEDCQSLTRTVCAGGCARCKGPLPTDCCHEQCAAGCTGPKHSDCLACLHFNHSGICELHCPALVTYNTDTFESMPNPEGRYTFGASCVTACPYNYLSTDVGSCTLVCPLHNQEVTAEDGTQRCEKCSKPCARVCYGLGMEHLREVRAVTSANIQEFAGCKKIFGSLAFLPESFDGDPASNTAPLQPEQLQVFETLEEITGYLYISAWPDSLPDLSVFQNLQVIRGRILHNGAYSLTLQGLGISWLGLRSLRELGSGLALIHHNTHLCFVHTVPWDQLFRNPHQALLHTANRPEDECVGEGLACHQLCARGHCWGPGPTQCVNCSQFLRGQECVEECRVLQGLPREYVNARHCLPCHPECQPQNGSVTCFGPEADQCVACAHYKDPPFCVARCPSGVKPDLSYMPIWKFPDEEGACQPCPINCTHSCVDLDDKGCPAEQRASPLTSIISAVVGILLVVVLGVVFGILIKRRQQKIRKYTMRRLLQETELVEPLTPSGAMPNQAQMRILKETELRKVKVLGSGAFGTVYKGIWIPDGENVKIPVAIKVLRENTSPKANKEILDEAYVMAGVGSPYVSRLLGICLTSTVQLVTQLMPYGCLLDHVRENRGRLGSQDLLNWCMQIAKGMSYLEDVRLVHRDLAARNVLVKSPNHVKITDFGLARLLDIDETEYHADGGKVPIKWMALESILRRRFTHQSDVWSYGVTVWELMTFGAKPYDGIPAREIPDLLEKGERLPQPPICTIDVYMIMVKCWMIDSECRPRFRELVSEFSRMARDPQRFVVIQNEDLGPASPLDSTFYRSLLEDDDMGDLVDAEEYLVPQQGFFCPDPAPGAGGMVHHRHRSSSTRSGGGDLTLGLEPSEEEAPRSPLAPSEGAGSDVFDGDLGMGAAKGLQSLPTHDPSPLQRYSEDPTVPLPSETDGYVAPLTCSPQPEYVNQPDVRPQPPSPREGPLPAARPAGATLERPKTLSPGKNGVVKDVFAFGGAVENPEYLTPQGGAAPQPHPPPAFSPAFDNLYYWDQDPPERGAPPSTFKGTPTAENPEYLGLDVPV

As to `C=CC(=O)N[C@@H]1Cn2c(c(-c3ccc(Oc4ccccc4)cc3)c3c(N)ncnc32)C1=C`, the pIC50 was 5.30 with Ramos; 8.60 in series [1]; 8.85 in series [3]; 7.82 in series [5]; 7.63 in series [8]. The Activity with TMD8 [2] is reported as 34.5%; in the series with TMD8 [4], 27.9%; with TMD8 [7], 12.5%. Also, the Drug metabolism entry in series [6], in series [9] and in [10] was “Metabolite_Detected” throughout. Besides, in the series with Mus musculus, the inhibition entry is “Active”.

For orientation: pIC50 means the negative decadic logarithm of the IC50, by convention in mol/L.
